Data reported in ChEMBL document CHEMBL1134798, “Pharmacological evaluation of a diarylmethylene-piperidine derivative: a new potent atypical antipsychotic?” (Bioorg Med Chem Lett, 2001).
Active and inactive are the calls of the source. No cut-off for these calls is given here.

What was measured:
[1] = molecular target: Serotonin 2 (5-HT2) receptor (Homo sapiens, UniProt P41595+P28223+P28335); assay: In vitro binding affinity for 5-hydroxytryptamine 2 receptor; format: protein assay
D(4) dopamine receptor = molecular target: T1, D(4) dopamine receptor (Homo sapiens, UniProt P21917); assay: In vitro binding affinity for Dopamine receptor D4
T1 sequence (P21917 whole entry): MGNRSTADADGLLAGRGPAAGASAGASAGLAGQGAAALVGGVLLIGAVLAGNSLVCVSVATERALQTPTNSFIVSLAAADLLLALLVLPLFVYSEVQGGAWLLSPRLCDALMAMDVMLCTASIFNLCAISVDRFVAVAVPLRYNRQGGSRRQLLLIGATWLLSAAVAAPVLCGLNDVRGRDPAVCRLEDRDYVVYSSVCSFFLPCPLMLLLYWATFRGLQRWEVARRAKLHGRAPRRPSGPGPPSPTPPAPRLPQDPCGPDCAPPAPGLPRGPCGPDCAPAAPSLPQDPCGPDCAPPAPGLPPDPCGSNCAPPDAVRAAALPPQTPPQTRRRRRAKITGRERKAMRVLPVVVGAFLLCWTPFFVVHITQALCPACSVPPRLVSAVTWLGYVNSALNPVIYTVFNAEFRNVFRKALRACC

Mus musculus [2] = organism: Mus musculus; assay: Anticholinergic effect evaluated in mice using oxotremorine induced salivation; format: functional
In short: (§1)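 Oxotremorine 0.25 mg/kg ip induced tremors and salivation. Compounds were given ip 30 min beforehand, groups of six mice. Scoring every 5 min over 30 min. ED50 from non-linear regression.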

Mus musculus [3] = organism: Mus musculus; assay: Lethality in mice evaluated in IRWIN-test; format: functional
In short: (§2)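 Irwin observational test run to a standard protocol after ip administration.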

Mus musculus [4] = organism: Mus musculus; assay: Anticholinergic effect evaluated in mice using oxotremorine induced tremors; format: functional; in short: as §1
Mus musculus [5] = organism: Mus musculus; assay: Induction of convulsions in mice evaluated in IRWIN-test; format: functional; in short: as §2
Mus musculus [6] = organism: Mus musculus; assay: Induction of sedation in mice evaluated in IRWIN-test; format: functional; in short: as §2
Mus musculus [7] = assay: Effective dose required for inhibition of apomorphine(sc, 2.5 mg/kg ) induced climbing in mice on ip administration; format: functional; conditions: route intraperitoneal
In short: (§3)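 Apomorphine hydrochloride given sc at 2.5 mg/kg to induce climbing and stereotypy. Compounds dosed 30 min earlier, groups of eight mice. ED50 for each behaviour by non-linear regression.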

Mus musculus [8] = assay: Effective dose required for inhibition of apomorphine(sc, 2.5 mg/kg ) induced climbing in mice on po administration; format: functional
In short: (§4)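 Mice were dosed po 30 min before apomorphine hydrochloride (2.5 mg/kg sc), in groups of eight. ED50 for inhibition of climbing or stereotypy was derived by non-linear regression.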

Mus musculus [9] = assay: Effective dose required for inhibition of apomorphine(sc, 2.5 mg/kg ) induced stereotypy in mice on […]; format: functional; in short: as §4
Mus musculus [10] = assay: Effective dose required for inhibition of DOI-induced head-twitches in mice on ip administration; format: functional
In short: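 Head-twitches elicited by ip (±)-DOI hydrochloride, 1.6 mg/kg. Mice (groups of eight) pretreated ip 30 min before DOI. Twitches counted for 5 min starting 5 min after DOI. ED50 by non-linear regression.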

Mus musculus [11] = assay: Decrease in number of avoidance responses in mice at a dose ~100 mg/kg; format: functional; conditions: at 100 mg/kg
Mus musculus [12] = assay: Decrease in number of avoidance responses in mice at a dose ~110 mg/kg; format: functional
Mus musculus [13] = assay: Decrease in number of avoidance responses in mice at a dose ~115 mg/kg; format: functional
Mus musculus [14] = assay: Decrease in number of avoidance responses in mice at a dose ~60 mg/kg; format: functional; conditions: at 60 mg/kg
Mus musculus [15] = assay: Antagonistic activity on amphetamine-induced stereotypy at a dose of 100 umol/kg (p<0.05); format: functional
Mus musculus [16] = assay: Decrease in d-amphetamine-induced hyperactivity at a dose of 10 umol/kg (p<0.01); format: functional
Rattus norvegicus [17] = assay: Decrease in arterial blood pressure by the compound at a dose of 43.1-431 mg/kg in rats 24 hr after oral administration; No significant; format: functional, organism-based; conditions: Artery
Rattus norvegicus [18] = assay: Increase in heart rate by the compound at a dose of 43.1-431 mg/kg in rats on oral administration; No significant; format: functional, organism-based
Mus musculus [19] = assay: Effective dose required for inhibition of apomorphine(sc, 2.5 mg/kg ) induced stereotypy in mice on ip administration; format: functional; conditions: route intraperitoneal; in short: as §3
Mus musculus [20] = assay: Anticholinergic effect evaluated in mice using oxotremorine induced salivation(ip); format: functional
In short: (§5)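 Mice were dosed ip 30 min before oxotremorine (0.25 mg/kg ip), in groups of six. Salivation and tremors were scored every 5 min for 30 min. ED50 was derived by non-linear regression.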

Mus musculus [21] = assay: Anticholinergic effect evaluated in mice using oxotremorine induced tremors(ip); format: functional; in short: as §5
Mus musculus [22] = assay: Decrease in number of avoidance responses in mice at a dose ~10 mg/kg; format: functional; conditions: at 10 mg/kg
Mus musculus [23] = assay: Decrease in number of avoidance responses in mice at a dose ~25 mg/kg; format: functional
Mus musculus [24] = assay: Decrease in number of avoidance responses in mice at a dose ~50 mg/kg; format: functional
Mus musculus [25] = assay: Induction of catalepsy up to a dose of 160 mg/kg when administered po in mice; No induction; format: functional, organism-based; design: dose 160 mg/kg
Rattus norvegicus [26] = assay: Decrease in arterial blood pressure by the compound at a dose of 32.7 mg/kg in rats 0.5-2.5h after administration; format: functional, Artery
Rattus norvegicus [27] = assay: Increase in heart rate by the compound at a dose of 10.5 mg/kg in rats; format: functional

Row | SMILES | Activity (Mus musculus [3]) | Activity (Mus musculus [5]) | Activity (Mus musculus [6]) | ED50 (Mus musculus [7]) | ED50 (Mus musculus [8]) | ED50 (Mus musculus [9]) | ED50 (Mus musculus [10]) | ED50 (Mus musculus [19]) | further results
1 | NC(=O)C1CCC(CN2CCC(=C(c3ccccc3)c3ccc(F)cc3)CC2)O1 (configuration not stated) | 1000 | 320 | 100 | 46 µmol/kg | 140 µmol/kg | 290 µmol/kg | 16 µmol/kg | 69 µmol/kg | Log Ki [1]: -7.5; Ki (D(4) dopamine receptor): 0.158 µM; Activity (Mus musculus [2]): 20; Activity (Mus musculus [4]): 32; Decrease in No. of avoidence responses (Mus musculus [11]): 27%; Decrease in No. of avoidence responses (Mus musculus [12]): 45%; Decrease in No. of avoidence responses (Mus musculus [13]): 80%; Decrease in No. of avoidence responses (Mus musculus [14]): 12.5%; Decrease (Mus musculus [15]): 13%; Decrease (Mus musculus [16]): 44%; Decrease in arterial blood pressure (Rattus norvegicus [17]): inactive; Increase in heart rate (Rattus norvegicus [18]): inactive
2 | CN1CCN(C2=Nc3cc(Cl)ccc3Nc3ccccc32)CC1 [CLOZAPINE] | 320 | 180 | 3.2 | 28 µmol/kg | 30 µmol/kg | 62 µmol/kg | 1.5 µmol/kg | 67 µmol/kg | Activity (Mus musculus [20]): 8; Activity (Mus musculus [21]): 12; Decrease in No. of avoidence responses (Mus musculus [22]): 10%; Decrease in No. of avoidence responses (Mus musculus [23]): 65%; Decrease in No. of avoidence responses (Mus musculus [24]): 85%; Induction of catalepsy (Mus musculus [25]): inactive; Decrease in arterial blood pressure (Rattus norvegicus [26]): 32%; Increase in heart rate (Rattus norvegicus [27]): 49%
3 | O=C(CCCN1CCC(O)(c2ccc(Cl)cc2)CC1)c1ccc(F)cc1 [HALOPERIDOL] |  |  |  | 0.32 µmol/kg |  |  | 0.61 µmol/kg | 0.31 µmol/kg | 
4 | OCCOCCN1CCN(C2=Nc3ccccc3Sc3ccccc32)CC1 [QUETIAPINE] |  |  |  | 51 µmol/kg |  |  | 9 µmol/kg | 60 µmol/kg | 
